Hits are enriched below; roughly 2.6% of the tested compounds scored in any of these assays.
XiGFP reactiv: reactivates the inactive X chromosome in mouse fibroblasts | XiGFP mouse fibroblasts, % GFP-positive cells imaging, 3 d; cells co-treated with 5-aza-dC sensitizer; scaled so ellipticine positive control = 100% | activation, % at 7.58 µM | hit rate 0.055% among 360,000 | AID 743238;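 active means mean normalized replicate activation at least 10% and every replicate at or above 10%; inconclusive means only one of the two criteria met; inactive means mean below 10% and not all replicates reach 10%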;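 further: 0% = median of on-plate neutral control wells and 100% = ellipticine 6 µM median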
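System: 68-5-11 XiGFP fibroblast line; Timing: 3 days compound exposure; Compound dosing: one concentration, pinned; Benchmarks: positive control ellipticine, 6 µM final; Buffer or medium: DMEM containing 5-aza-dC.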
esBAF inh: inhibitors of esBAF chromatin remodeling in mouse ES cells. Bmi1-luciferase knock-in reporter, 24 h; 100% = twice the neutral-well signal. reporter increase, % at 12.5 µM. hit rate 2% among 350,000. AID 602393; in the data active means activation above about 40%; inconclusive means no clear call, values can overlap the other calls;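 further: 0% = median of the plate's neutral control wells and 100% = double that signal; a rise in the Bmi1 reporter signal indicates esBAF inhibition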
Wnt bcat act: activates Wnt/beta-catenin signaling in a reporter cell assay | activation, % at 9.35 µM | activator, plate reader | hit rate 1.2% among 300,000; in the data active means activation above about 30%, passing the limit was not always enough; inconclusive means no clear call, values can overlap the other calls;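 further: 0% = neutral control wells and 100% = positive control wells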
MITF act: increases MITF-driven TRPM1 promoter luciferase signal; hit rate 0.75% among 300,000; SK-MEL-5 TRPM1-promoter luciferase, 24 h; % of positive control, neutral wells = 0; activation, % at 12.5 µM;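 active means mean activation of at least 80% with every replicate also reaching 80%; inconclusive means mean reaches 80% but some replicate falls short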;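 further: 0% = neutral control wells and 100% = parthenolide positive control wells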
Vif imaging: inhibitors of HIV Vif. HEK293T cells, Vif self-association by quenched fluorescence, imaging, 24 h. inhibition, % at 7.49 µM. hit rate 0.35% among 340,000. AID 602346; in the data active means inhibition above about 50%, passing the limit was not always enough; inconclusive means no clear call, values can overlap the other calls; inactive means below about 31%
The depositor's hits bear a star; u = inconclusive; x = not tested or not shown.

SMILES	XiGFP reactiv	esBAF inh	Wnt bcat act	MITF act	Vif imaging
CNc1nc(-c2ccc(Cl)cc2)cs1	x	52*	x	u	26
C[C@@H]1CN([C@H](C)CO)C(=O)c2cc(NC(=O)CCC(F)(F)F)ccc2O[C@@H](C)CCCCO[C@H]1CN(C)S(=O)(=O)c1cccs1	0	2	x	x	x
Cc1ccc(-c2noc(-c3ccccc3C(=O)N3CCCC3)n2)cc1	x	38	x	6	-11
C[C@H](CO)N1C[C@H](C)[C@@H](CN(C)S(C)(=O)=O)Oc2ccc(NC(=O)CCC(F)(F)F)cc2CC1=O	0	-1	x	x	x
CCc1cccc2c(C(=O)CN3C(=O)NC4(CCCCCC4)C3=O)c[nH]c12	0	-22	-2	102*	-6
COc1ccc(-c2coc3cc(OC(C)=O)ccc3c2=S)cc1	0	66*	-3	87*	21
CCOC(=O)c1nc2ccccc2c(=O)[nH]1	0	x	18	30	8
N/C(=N\OC(=O)c1ccc2ccccc2c1)c1ccccc1Cl	0	65*	47*	u	1
CC(=O)Nc1ccc(-c2csc(NCCc3ccccc3)n2)cc1	0	47*	3	x	-1
Cc1cnc(NC(=O)CCc2ccccc2)s1	0	18	10	39	0
NC(=O)C(=O)N/N=C1\CCc2ccccc21	0	48*	33*	29	10
COCC(=O)N1[C@@H]2CN(C(=O)Nc3ccccc3F)c3ccccc3[C@@H]2[C@@H]1CO	0	7	x	x	x
Cc1cccc(-c2ccc([C@@H]3[C@@H](CO)N4C(=O)CN(C(=O)Cc5ccccn5)C[C@H]34)cc2)c1	0	x	x	x	x
COCc1cn(CC[C@H]2CC[C@@H](NC(=O)Nc3ccc(Cl)cc3)[C@H](CO)O2)nn1	-1	-7	x	x	x
CC(C)NC(=O)N[C@H]1CC[C@H](CCn2cc(-c3ccc(F)cc3)nn2)O[C@@H]1CO	0	-3	x	x	x
CCCCc1ccc(NC(=O)C2CCCO2)cc1 (centres undefined)	x	20	x	105*	5
CCn1nnnc1SCC(=O)Nc1ccc2c(c1)OCCO2	x	x	43*	37	11
Cc1noc(C)c1C(=O)Nc1sc(C)c(-c2ccccc2)c1C#N	x	-9	x	-12	-8
O=C(c1cnccn1)N1CC(=O)N2[C@@H](CO)[C@H](c3ccc(C#CC4CCCC4)cc3)[C@@H]2C1	0	x	x	x	x
O=C(c1ccccn1)N1CC2(C1)[C@H](c1ccccc1)[C@H](CO)N2Cc1ccc(Cl)cc1	0	x	x	x	x
N#C/C(=C\c1ccc(OC(=O)c2cccs2)cc1)c1nc2ccccc2[nH]1	0	x	35*	58	-1
COCC(=O)Nc1ccc2c(c1)OC[C@@H](C)N(C(=O)C1CCCC1)C[C@@H](C)[C@@H](OC)CN(C)C2=O	0	-6	x	x	x
CO[C@@H]1CN(C)C(=O)c2cc(NS(C)(=O)=O)ccc2OC[C@H](C)N(C(=O)C2CCC2)C[C@H]1C	0	8	x	x	x
COc1ccc(CSc2nnnn2-c2ccccc2)cc1	x	5	x	19	x
Clc1ccc(CSc2ncn(-c3ccccc3)n2)cc1	x	58*	x	17	4
SMILES	XiGFP reactiv	esBAF inh	Wnt bcat act	MITF act	Vif imaging
CCOc1ccc(NC(=O)c2nsc(Cl)c2Cl)cc1	0	38	54*	67	-5
CCCC#Cc1ccc2c(c1)O[C@H](CN(C)C(=O)c1cnccn1)[C@@H](C)CN([C@H](C)CO)S2(=O)=O	0	-2	x	x	x
CCN(CC)c1ccc(/C=N/NC(=O)c2ccoc2C)c(O)c1	0	x	47*	-16	19
CN(/N=C/c1ccc(N(C)C)cc1)C1=NS(=O)(=O)c2ccccc21	0	2	-9	-6	128*
C[C@H](CO)N1C[C@H](C)[C@@H](CN(C)C)OCCCC[C@H](C)Oc2ccc(NC(=O)NC3CCCCC3)cc2C1=O	0	0	x	x	x
C[C@@H]1CN([C@H](C)CO)C(=O)c2cc(C3=CCCCC3)cnc2O[C@H]1CN(C)S(C)(=O)=O	-1	x	x	x	x
CC1=CCC(C(=O)O)C(C(=O)Nc2ccc(-c3nc4ccc(C)cc4s3)cc2)C1 (centres undefined)	0	-20	58*	14	14
Cc1cccc(C(=O)Oc2ccc(/C=N/O)cc2)c1	x	76*	11	127*	8
O=C(c1cc(-c2ccc(Cl)cc2)on1)N1CCCCCC1	0	11	-5	64	-3
COCC(=O)Nc1ccc2c(c1)[C@@H]1C[C@@H](CC(=O)N3CCN(C)CC3)O[C@@H](CO)[C@@H]1O2	0	-2	x	x	x
COc1cn(-c2ccccc2)nc1C(=O)Nc1ccccc1	0	60*	15	22	12
CN(C)c1ccc(/C=N/NC(=O)c2ccco2)cc1	0	-5	42*	44	-18
Nc1ncccc1OCc1ccc(Br)cc1	0	x	6	102*	-8
Cc1ccc(OCc2cc(C(=O)N3CC4C[C@@H]5CC3C[C@H](C4)C5)no2)cc1C	0	52*	20	110*	-10
C/C(=N\O)c1ccc(N2C(=O)C3CC=C(Cl)CC3C2=O)cc1 (centres undefined)	x	73*	59*	u	13
COc1ccc(-c2cn(CC[C@H]3CC[C@H](NC(=O)NC(C)C)[C@H](CO)O3)nn2)cc1	0	8	x	x	x
O=C1CC(c2ccco2)Sc2nc3ccccc3n21 (centres undefined)	x	0	47*	-1	0
CCC(=O)Nc1sc2c(c1C#N)CCCCC2	x	35	x	49	-8
O=C(C[C@H]1C[C@@H]2c3cc(NC(=O)NC4CCCC4)ccc3O[C@@H]2[C@@H](CO)O1)NCc1cc(F)ccc1F	0	1	x	x	x
CSc1cccc(NC(=O)CNC(=O)c2ccc3c(c2)OCO3)c1	0	10	-2	7	-3
CCC(=O)NC(=S)Nc1ccc(NC(=O)c2ccc(OC)cc2)cc1	0	x	-1	-13	11
COc1cccc(NC(=O)Nc2ccc(Br)cn2)c1	0	47*	-4	106*	3
Nc1nc(N2CCN(C(=O)c3ccco3)CC2)nc2ccc(Br)cc12	x	x	x	105*	-4
CO[C@H]1CN(C)C(=O)c2cc(NC(=O)c3ccccc3F)ccc2OC[C@@H](C)NC[C@H]1C	0	-1	x	x	x
CN(C)c1ccc(C=NNC(=S)Nc2ccc(F)cc2)cc1	0	59*	8	62	-12
SMILES	XiGFP reactiv	esBAF inh	Wnt bcat act	MITF act	Vif imaging
C/C=C/C(=O)OCC(=O)Nc1ccccc1Br	0	x	-2	1	7
CCC(=O)N1CCC2(CC1)CN(Cc1ccc3c(c1)OCO3)[C@H](CO)c1c2c2ccc(OC)cc2n1C	0	x	x	x	x
C[C@@H]1CN([C@@H](C)CO)S(=O)(=O)c2ccc(C#CC3CCCC3)cc2O[C@H]1CN(C)C(=O)c1cccc(F)c1	-1	x	x	x	x
COc1cc(CC(=O)O)c([N+](=O)[O-])cc1OC	0	x	-2	-12	6
Cc1cccc(N2CCN(C(=O)CNC(=O)c3ccccc3)CC2)c1C	0	50*	8	x	2
CCOC(=O)c1sc(NC(=O)c2ccc(Br)o2)cc1C	x	91*	x	94*	-15
O=C1/C(=C/N(C(=O)c2ccco2)c2ccc(Br)cc2)Sc2ccccc21	x	48*	x	38	-10
O=C1CCCC/C1=C\Nc1ccc(Cl)cn1	x	44*	x	69	x

Source: PubChem BioAssay (Broad Institute)
